Assays:
SF-295 [1] = assay: Antiproliferative activity against human SF295 cells after 72 hrs by MTT assay; format: functional, cell-based; conditions: SF-295, 72 h
Outline: (§1)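 MTT reduction: cancer lines plated at 0.7×10^5 to 0.3×10^6 cells/well, V79 and L929 fibroblasts at 0.5×10^5 cells/well. Compounds in DMSO (0.1%) were given for 24 h at 0.04–40.92 µM or 72 h at 0.04–8.19 µM. Fresh medium with 0.5 mg/mL MTT was added for 3 h, then formazan was dissolved in DMSO and read at 595 nm as % of control. IC50 came from nonlinear regression with 95% CI. Doxorubicin (0.001–1.06 µM) was the positive control. Triplicate, ≥3 repeats.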

PC-3 [2] = assay: Cytotoxicity against human PC3 cells after 24 hrs in absence of GSH-OEt by MTT assay; format: functional, cell-based; conditions: PC-3, 24 h
Outline: (§2)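 24 h MTT exposure (0.04–40.92 µM in 0.1% DMSO), with or without co-treatment with GSH ethyl ester (15 mM) to gauge the ROS contribution. MTT was 0.5 mg/mL for 3 h, with formazan dissolved in DMSO and absorbance at 595 nm expressed as % of control. Triplicate, repeated at least three times.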

L929 [3] = assay: Cytotoxicity against mouse L929 cells after 24 hrs in absence of GSH-OEt by MTT assay; format: cell-based; conditions: L929, 24 h; outline: as §2
HCT-116 [4] = assay: Cytotoxicity against human HCT116 cells after 24 hrs in absence of GSH-OEt by MTT assay; format: functional, cell-based; conditions: HCT-116, 24 h; outline: as §2
L929 [5] = assay: Antiproliferative activity against mouse L929 cells after 72 hrs by MTT assay; format: cell-based; conditions: L929, 72 h; outline: as §1
HCT-116 [6] = assay: Cytotoxicity against human HCT116 cells after 24 hrs in presence of GSH-OEt by MTT assay; format: functional, cell-based; conditions: HCT-116, 24 h; outline: as §2
SF-295 [7] = assay: Cytotoxicity against human SF295 cells after 24 hrs in presence of GSH-OEt by MTT assay; format: functional, cell-based; conditions: SF-295, 24 h; outline: as §2
SW-620 = assay: Antiproliferative activity against human SW620 cells after 72 hrs by MTT assay; format: functional, cell-based; conditions: SW-620, 72 h; outline: as §1
HCT-116 [8] = assay: Antiproliferative activity against human HCT116 cells after 72 hrs by MTT assay; format: functional, cell-based; conditions: HCT-116, 72 h; outline: as §1
L929 [9] = assay: Cytotoxicity against mouse L929 cells after 24 hrs in presence of GSH-OEt by MTT assay; format: cell-based; conditions: L929, 24 h; outline: as §2
PC-3 [10] = assay: Antiproliferative activity against human PC3 cells after 72 hrs by MTT assay; format: functional, cell-based; conditions: PC-3, 72 h; outline: as §1
PC-3 [11] = assay: Cytotoxicity against human PC3 cells after 24 hrs in presence of GSH-OEt by MTT assay; format: functional, cell-based; conditions: PC-3, 24 h; outline: as §2
SF-295 [12] = assay: Cytotoxicity against human SF295 cells after 24 hrs in absence of GSH-OEt by MTT assay; format: functional, cell-based; conditions: SF-295, 24 h; outline: as §2
V79 = assay: Antiproliferative activity against chinese hamster V79 cells after 72 hrs by MTT assay; format: cell-based; conditions: Cricetulus griseus, V79, 72 h; outline: as §1
MDA-MB-435 = assay: Antiproliferative activity against human MDA-MB-435 cells after 72 hrs by MTT assay; format: functional, cell-based; conditions: MDA-MB-435, 72 h; outline: as §1

O=C1C2=C(OC(Cn3cc(CNc4ccc5n4[B-](F)(F)[N+]4=C(Cl)C=CC4=C5c4ccccc4)nn3)C2)C(=O)c2ccccc21 (stereo not given)
IC50 (SF-295 [1]): > 8.19 µM
IC50 (PC-3 [2]): > 40 µM
IC50 (L929 [3]): > 40 µM
IC50 (HCT-116 [4]): > 40 µM
IC50 (L929 [5]): > 8.19 µM
IC50 (HCT-116 [6]): > 40 µM
IC50 (SF-295 [7]): > 40 µM
IC50 (SW-620): > 8.19 µM
IC50 (HCT-116 [8]): > 8.19 µM
IC50 (L929 [9]): > 40 µM
IC50 (PC-3 [10]): > 8.19 µM
IC50 (PC-3 [11]): > 40 µM
IC50 (SF-295 [12]): > 40 µM
IC50 (V79): > 8.19 µM
IC50 (MDA-MB-435): > 8.19 µM

CC1(C)CC(n2cc(CNc3ccc4n3[B-](F)(F)[N+]3=C(Cl)C=CC3=C4c3ccccc3)nn2)C2=C(O1)C(=O)c1ccccc1C2=O (stereo not given)
IC50 (SF-295 [1]): > 7.83 µM
IC50 (PC-3 [2]): > 40 µM
IC50 (L929 [3]): > 40 µM
IC50 (HCT-116 [4]): > 40 µM
IC50 (L929 [5]): > 7.83 µM
IC50 (HCT-116 [6]): > 40 µM
IC50 (SF-295 [7]): > 40 µM
IC50 (SW-620): > 7.83 µM
IC50 (HCT-116 [8]): > 7.83 µM
IC50 (L929 [9]): > 40 µM
IC50 (PC-3 [10]): > 7.83 µM
IC50 (PC-3 [11]): > 40 µM
IC50 (SF-295 [12]): > 40 µM
IC50 (V79): > 7.83 µM
IC50 (MDA-MB-435): > 7.83 µM
